# Bioassay records deposited in PubChem by several laboratories.
# aDG glyco up: activators of alpha-DG glycosylation, primary screen, uHTS, Pro5-aDG cells, AlphaScreen; AID 624168, 2012; activation, % at 10 µM; hit rate 0.22% among 360,000; alpha-DG glycosylation AlphaScreen (IIH6); 0% Pro5, 100% B10-LARGE cell signal;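 active means activation of at least 8% versus controls, or a plate z-score of at least 8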;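 further: Pro5 are CHO cells carrying HIG-tagged alpha-DG that lacks glycosylation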
# procasp3 activ: activators of human procaspase-3 D3A mutant, primary screen, biochemical, absorbance, PC-3 D3A mutant, single concentration; recombinant procaspase-3 D3A, Ac-DEVD-pNA absorbance 405 nm; activation, % at 8.5 µM; hit rate 0.11% among 330,000;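 active means activation above the mean of all tested compounds plus 3 SD, cut at about 21% in these data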;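 further: 0% = DMSO alone and 100% = DMSO wells spiked with extra 5 µM PC-3 D3A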
#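 Evaluation: percent activation relative to control range; Material: Procaspase-3 D3A mutant, all three cleavage aspartates alanine; Compound: single dose, 8.5 µM nominal compound, 0.8% DMSO; Replication: one well per compound; Signal: absorbance at 405 nm, 0 and 120 min; Schedule: 1 h preincubation plus 2 h reaction at 25 °C.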
# MPTP inh: mitochondrial permeability transition pore inhibitors, primary screen, biochemical, isolated mouse mitochondria, absorbance; Ca2+ swelling absorbance, 30 min; inhibition, % at 10 µM; hit rate 1.4% among 360,000; AID 602449, 2012;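 active means inhibition of 50% or more, scaled per plate between neutral and stimulator controls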;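 further: 0% = DMSO wells given calcium and 100% = 1 mM EGTA wells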
# procasp7 counter: procaspase-7 activators, primary screen, counter-screen for procaspase-3 activator project, biochemical, absorbance, HTS, human; recombinant procaspase-7, Ac-DEVD-pNA absorbance 405 nm; D23A/D198A/D206A triple mutant, cannot self-cleave; scale: DMSO 0, 5 µM enzyme 100; activation, % at 8.5 µM; hit rate 0.093% among 330,000;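 active means percent activation above the screen-wide mean plus 3 SD, cut at about 25% in these data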
# Target sequence (P55210 whole entry D23A/D198A/D206A): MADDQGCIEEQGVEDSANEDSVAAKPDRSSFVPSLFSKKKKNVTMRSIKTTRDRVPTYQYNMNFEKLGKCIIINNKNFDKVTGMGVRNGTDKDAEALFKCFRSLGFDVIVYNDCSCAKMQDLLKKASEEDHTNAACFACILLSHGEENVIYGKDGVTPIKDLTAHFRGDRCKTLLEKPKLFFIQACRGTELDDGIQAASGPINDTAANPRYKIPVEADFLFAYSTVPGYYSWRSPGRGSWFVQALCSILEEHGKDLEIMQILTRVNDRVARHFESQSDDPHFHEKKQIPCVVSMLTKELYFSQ
#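 Replicates: singlicate. Assay system: Procaspase-7 triple mutant (PC-7 D3A). Signal: 405 nm absorbance of p-nitroaniline. Times: 1 h preincubation, 2 h reaction. Buffer or medium: Zinc-free HEPES pH 7.4 with 300 mM NaCl, 0.01% Triton X-100. Also added: DEVD-pNA substrate. Benchmarks: DMSO wells as 0%, DMSO with 5 µM added PC-7 as 100%.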
# GRIN3A LBD mod: binders of NR3A ligand-binding domain, primary screen, biophysical, differential scanning fluorimetry, uHTS; Glutamate receptor ionotropic, NMDA 3A (GRIN3A) ligand-binding domain; NR3A LBD differential scanning fluorimetry, Tm shift; 0% = protein alone, 100% = glycine-bound protein; Tm shift relative to glycine control, % at 25 µM; hit rate 2.5% among 340,000; AID 1259313, 2017;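 active means melting temperature shift of at least 10% of the positive control shift, at one fixed dose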
# MPTP counter: fluorescence retest of MPTP screen hits in isolated mitochondria, single concentration; shares compounds with MPTP inh; membrane potential, Rhodamine 123 fluorescence; inhibition, % at 10 µM; hit rate 78% among 5,000; AID 624504, 2012; in the data active means inhibition above about 22%;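 further: 0% = DMSO vehicle and 100% = positive control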
# MPTP abs DR: mitochondrial permeability transition pore inhibitors, dose response, biochemical, absorbance, uHTS hits | shares compounds with MPTP inh | isolated mitochondria swelling | IC50, µM | hit rate 58% among 780 | AID 651561, 2012; in the data active means IC50 below about 20 µM
# MPTP cs DR: fluorescent counter-screen in isolated mitochondria, dose response, counter-screen for MPTP inhibitor project, biochemical, fluorescence, uHTS hits; shares compounds with MPTP inh; IC50, µM; isolated mitochondria counterscreen, fluorescence read-out; AID 651564, 2012; hit rate 49% among 780; in the data active means IC50 below about 80 µM
# * hit, by the source's call; i = inactive; · = no result shown. A selection: hits, their analogues and other compounds. The true share with any hit is near 3.7%.
SMILES,aDG glyco up,procasp3 activ,MPTP inh,procasp7 counter,GRIN3A LBD mod,MPTP counter,others
CCOC(=O)c1ccc(Nc2nnc(C(C)(C)C)c(=O)[nH]2)cc1,0.2,1.3,92.7*,-2.7,-6.5,83.1*,
Cc1ccc(-n2ncc3c(N4CCCC(C)C4)ncnc32)c(C)c1 (configuration not stated),0.6,-0.8,58.7*,6.1,-0.5,42.8*,
CN(Cc1ccc(OCC(O)CN2CCCCC2)cc1)Cc1ccnc2ccccc12 (configuration not stated),4.2,·,94.6*,·,-1.9,106.0*,
Cc1ccccc1NC(=O)c1ccc(CN2CCC(Cc3ccccc3)CC2)cc1,0.7,-4.9,56.5*,-4.3,-1.1,-8.0,MPTP abs DR=12.4*;MPTP cs DR=35.6*
CCn1c(=O)c(C(=O)CN(C)CC(=O)Nc2ccccc2Br)c(N)n(Cc2ccccc2)c1=O,0.2,·,0.1,·,-3.9,·,
COC(=O)c1ccc(NC(=O)Nc2cccc(F)c2)cc1,1.1,-3.7,85.4*,11.9,29.8*,86.8*,
COCOc1ccc(/C=C/C(=O)c2c(OCOC)cc(OCOC)c(CC=C(C)C)c2O)cc1OCOC,-0.7,8.0,3.9,-0.6,-6.3,·,
O=C(NCc1ccccc1)C(c1ccco1)N1CCN(c2ccccc2F)CC1 (configuration not stated),0.1,·,3.2,·,·,·,
Cc1ccc(S(=O)(=O)Nc2c(Cl)c(Cl)c(O)c3ccccc23)cc1,·,-26.9,·,-28.8,·,·,
CCOc1ccccc1C(=O)Nc1cc(OC)ccc1OC,0.2,3.0,3.0,5.5,1.8,·,
COc1ccc(NC(=S)/N=C(\N)Nc2nc(C)c3ccc(C)cc3n2)cc1,0.6,-8.9,-1.3,-4.8,6.6,·,
COCCNc1nc2c(-c3cccc(C(F)(F)F)c3)nnn2c2ccccc12,0.0,1.6,1.3,1.3,-4.7,·,
COc1ccc(N2CCC(CNC(=O)Nc3ccc(Cl)cc3)C2)cc1 (configuration not stated),-0.3,-11.5,90.7*,-18.5,5.7,74.6*,
COc1ccc(S(=O)(=O)N2CCC(C(=O)NCc3cccc(OC)c3)CC2)cc1,-0.2,-1.4,0.9,-0.3,1.0,·,
O=C(CSc1nc2ccc([N+](=O)[O-])cc2[nH]1)c1ccc2ccccc2c1,0.0,0.9,99.1*,1.4,22.8*,68.2*,
O=C(CCN1CCN(Cc2ccccc2)CC1)Nc1ccc(OCc2ccccc2)cc1,3.7,3.5,85.6*,6.7,-1.1,17.0,MPTP abs DR=7.34*;MPTP cs DR=13.1*
Cc1nn(C)c(Nc2ccc(Br)cc2)c1Br,6.4,1.1,88.6*,3.9,-0.2,75.8*,
COc1cc(NC(=O)Cn2nc(C(F)(F)F)c(Br)c2C)cc([N+](=O)[O-])c1,1.0,4.7,85.4*,15.8,21.1*,82.4*,
CC(=O)Nc1cc(-c2ccsc2)cn2c(-c3ccc(F)cc3)cnc12,0.1,·,0.4,·,·,·,
O=C(Nc1ccccc1)c1cc(S(=O)(=O)N2CCOCC2)cs1,-0.1,4.5,-0.9,-1.5,0.7,·,
COc1cccc(-c2csc(N3CCN(C(=S)Nc4ccc(Cl)cc4)CC3)n2)c1,0.1,-8.0,64.5*,-13.7,10.2*,69.9*,
CCOC(=O)c1c(C)nc2cc(C)ccn12,-0.2,-1.4,0.2,0.0,-0.2,·,
CCC1=C(NCc2ccccc2)COC1=O,-0.4,·,-0.4,·,·,·,
